Measured values collected from several papers.
Protocols differ between the studies behind these lines.
Sample: plasma

| SMILES | system | setting | AUC(0-t) |
| --- | --- | --- | --- |
| COc1ccc(-n2nc(C(N)=O)c3c2C(=O)N(c2ccc(N4CCCCC4=O)cc2)CC3)cc1 | male human | oral, 2.5 mg, single dose | 430 ng·h/mL |
| CO[C@H]1CC[C@H](N2C(=O)CNc3ncc(-c4ccc(C(C)(C)O)nc4)nc32)CC1 | human | oral, 7.5 mg, multiple doses, patients | 299 ng·h/mL |
| COc1ccc([C@@H]2CN(C(=O)[C@@H](O)CO)C[C@@]2(C)[C@@H](C)O)cc1OC1CN(c2ccc(C)cn2)C1 | human | oral, 5 mg, single dose, healthy volunteers | 1590 ng·h/mL |
| OC[C@H]1O[C@@H](c2ccc(Cl)c(Cc3ccc(O[C@H]4CCOC4)cc3)c2)[C@H](O)[C@@H](O)[C@@H]1O | human | oral, 100 mg, single dose | 20 µM·h |
| Cc1nc(NC(=O)N2CCC[C@H]2C(N)=O)sc1-c1ccnc(C(C)(C)C(F)(F)F)c1 | human | oral, 270 mg, patients | 25300 ng·h/mL |
| CC(C)n1cc(C#N)c2cc(-n3cc(C(=O)O)cn3)ccc21 | male human | oral, 600 mg, single dose, fasted, healthy volunteers | 98800 ng·h/mL |
| O=C(/C=C/c1cccc(S(=O)(=O)Nc2ccccc2)c1)NO | human | intravenous, 1800 mg/m², patients | 54700 ng·h/mL |
| COc1cc(N2CCC(N3CCN(C)CC3)CC2)ccc1Nc1ncnc(Nc2ccccc2S(=O)(=O)C(C)C)n1 | human | oral, 200 mg, multiple doses, patients | 9170 ng·h/mL |
| CCO[C@H]1CCN(Cc2c(OC)cc(C)c3[nH]ccc23)[C@H](c2ccc(C(=O)O)cc2)C1 | human | oral, 50 mg, multiple doses, twice daily, patients | 8570 ng·h/mL |
| CCCCC1=NC2(CCCC2)C(=O)N1Cc1ccc(-c2ccccc2S(=O)(=O)Nc2noc(C)c2C)c(COCC)c1 | human | oral, 200 mg, single dose, fasted, healthy volunteers | 58100 ng·h/mL |
| C[C@@H](Oc1ccc(S(C)(=O)=O)cc1C(=O)N1C[C@@H]2C[C@]2(c2cc(C(F)(F)F)on2)C1)C(F)(F)F | human | oral, 25 mg, fed, tablet | 11 µM·h |
| CC[C@H](C)C(=O)O[C@H]1C[C@H](O)C=C2C=C[C@H](C)[C@H](CC[C@@H](O)C[C@@H](O)CC(=O)O)[C@H]21 | human | oral, 20 mg | 46.7 ng·h/mL |
| C#Cc1cccc(Nc2ncnc3cc(OCCOC)c(OCCOC)cc23)c1 | human | oral, 100 mg, patients | 21.9 µM·h |
| O=C(O)C[C@H](O)C[C@H](O)/C=C/c1c(C2CC2)nc2ccccc2c1-c1ccc(F)cc1 | human | oral, 2 mg, single dose, fasted, healthy volunteers, tablet | 243 ng·h/mL |
| CNC(=O)c1ccccc1Sc1ccc2c(/C=C/c3ccccn3)n[nH]c2c1 | human | oral, 5 mg, single dose, fasted, healthy volunteers | 194 ng·h/mL |
| CC(=O)Oc1ccccc1C(=O)O | human | oral, 650 mg, healthy volunteers | 2630 ng·h/mL |
| CCNCCCNC/C=C\CNCCCNCC | human | intravenous, 50 mg, patients, infusion | 79.8 ng·h/mL |
| NS(=O)(=O)c1ccc(NC(=O)Nc2ccc(F)cc2)cc1 | human | oral, 2000 mg, multiple doses, once daily | 180000 ng·h/mL |
| C[C@@H]1COCCN1c1cc(C2([S@](C)(=N)=O)CC2)nc(-c2cc[nH]c3nccc2-3)n1 | human | oral, 20 mg, single dose, patients | 6770 ng·h/mL |
| C[C@@]1(c2cc(NC(=O)c3ccc(C#N)cn3)ccc2F)C=CSC(N)=N1 | human | oral, 10 mg, single dose | 1000 ng·h/mL |
| CO[C@@H]1[C@H](OC(=O)N2CC(CCN3CCOCC3)C2)CC[C@]2(CO2)[C@H]1[C@@]1(C)O[C@@H]1CC=C(C)C | human | subcutaneous, 0.6 mg, single dose, healthy volunteers | 1.21 ng·h/mL |
| COc1cc2c(cc1OC)CN(CCc1ccc(NC(=O)c3cc(OC)c(OC)cc3NC(=O)c3cnc4ccccc4c3)cc1)CC2 | human | intravenous, 1 mg/kg, patients | 5.4 µM·h |
| C[C@@H](Nc1cc(F)cc(F)c1)c1cc(C(=O)N(C)C)cc2c(=O)cc(N3CCOCC3)oc12 | human | oral, 30 mg, single dose, patients | 599 ng·h/mL |
| Oc1cc(O)c2c(c1)O[C@@H](c1ccc(O)c(O)c1)[C@@H](O)C2 | human | oral, 30 mg, single dose | 6.9 ng·h/mL |
| CC(C)(O)c1ccccc1-c1ccc2[nH]c(/C=C/c3ccc(C(F)(F)F)cc3)nc2c1 | male human | oral, 225 mg, single dose, fasted | 5740 ng·h/mL |
| CCOc1cc2ncc(C#N)c(Nc3ccc(OCc4ccccn4)c(Cl)c3)c2cc1NC(=O)/C=C/[C@H]1CCCN1C | human | oral, 80 mg, single dose | 357 ng·h/mL |
| C[C@@H](c1ccc2nccn2c1)n1nnc2ncc(-c3cnn(C)c3)nc21 | human | oral, 200 mg | 3980 ng·h/mL |
| Nc1cc(C(F)(F)F)c(-c2cc(N3CCOCC3)nc(N3CCOCC3)n2)cn1 | human | oral, 50 mg/day, patients | 3830 ng·h/mL |
| FC(F)(F)c1ccc(CNc2ccc(Cc3c[nH]c4ncc(Cl)cc34)cn2)cn1 | human | oral, 1200 mg, multiple doses, patients | 29500 ng·h/mL |
| COCCOc1cnc2ccn([C@H](C)c3nnc4c(F)cc(-c5cnn(C)c5)cn34)c(=O)c2c1 | human | oral, 200 mg, multiple doses, once daily, patients | 36900 ng·h/mL |
